Here are results for two molecules from ChEMBL document CHEMBL5126625, “Discovery of AZD4831, a Mechanism-Based Irreversible Inhibitor of Myeloperoxidase, As a Potential Treatment for Heart Failure with Preserved Ejection Fraction” (J Med Chem, 2022).

Data set [1] in a line: Drug uptake in Lister Hooded rat eyes at 4.55 umol/kg, po measured after 24 hrs by whole body autoradiography. The data set is classed as ADME, organism-based, Eye. The settings on record: in vivo, dose 4.55 µmol/kg. Summed up:
(§1)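 Rats were given a single oral dose of 10 MBq/kg of the [14C]-labelled compound. Whole-body autoradiography was done 24 h post-dose on sections before and after extraction, with the nonextractable liver fraction taken from the extracted sections. Whole-body drug-related material was also measured at 7 days.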

The nature of data set [2]: Drug uptake in Lister Hooded rat pigmented skin at 4.55 umol/kg, po measured after 24 hrs by whole body autoradiography. The class given is ADME, organism-based, Skin of body. To be noted: in vivo, dose 4.55 µmol/kg. Summed up:
as §1

Data set [3] can be described thus: Drug uptake in Lister Hooded rat at 4.55 umol/kg, po measured after 7 days by whole body autoradiography. The data set is classed as ADME, organism-based. The settings on record: in vivo, 168 h, at 4.55 µmol/kg, time 7 day. Summed up:
as §1

Data set [4] in a line: Drug uptake in Lister Hooded rat liver assessed as nonextractable fraction at 4.55 umol/kg, po measured after 24 hrs by whole body autoradiography. The class given is ADME, organism-based. The settings on record: in vivo, at 4.55 µmol/kg. Summed up: as §1
For another data set, the target named is Cytochrome P450 2C19 (Homo sapiens, UniProt P33261). Nature of the data set: Inhibition of human recombinant CYP2C19 using coumarin as substrate preincubated with enzyme for 10 mins followed by NADPH addition and measured after 20 to 50 mins by fluorescence based method.
A short description of data set [5]: Lipophilicity, log D of the compound. To be noted: octanol/water.
Data set [6] in a line: Toxicity in dog assessed as NOAEL by 9 months toxicology study. To be noted: in vivo, 6570 h. More on the design: species or system Canis lupus familiaris. Summed up:
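Pivotal 9-month repeat-dose toxicology study in dogs with daily dosing up to 100 mg/kg/day. Endpoints included food consumption, body weight and pathology. The NOAEL was assigned from these findings.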

The next data set in a line: physchem. The settings on record: phosphate buffer, pH 7.4.
The next data set concerns the target T1, Cytochrome P450 1A2 (Homo sapiens, UniProt P05177).
T1 sequence (P05177 whole entry): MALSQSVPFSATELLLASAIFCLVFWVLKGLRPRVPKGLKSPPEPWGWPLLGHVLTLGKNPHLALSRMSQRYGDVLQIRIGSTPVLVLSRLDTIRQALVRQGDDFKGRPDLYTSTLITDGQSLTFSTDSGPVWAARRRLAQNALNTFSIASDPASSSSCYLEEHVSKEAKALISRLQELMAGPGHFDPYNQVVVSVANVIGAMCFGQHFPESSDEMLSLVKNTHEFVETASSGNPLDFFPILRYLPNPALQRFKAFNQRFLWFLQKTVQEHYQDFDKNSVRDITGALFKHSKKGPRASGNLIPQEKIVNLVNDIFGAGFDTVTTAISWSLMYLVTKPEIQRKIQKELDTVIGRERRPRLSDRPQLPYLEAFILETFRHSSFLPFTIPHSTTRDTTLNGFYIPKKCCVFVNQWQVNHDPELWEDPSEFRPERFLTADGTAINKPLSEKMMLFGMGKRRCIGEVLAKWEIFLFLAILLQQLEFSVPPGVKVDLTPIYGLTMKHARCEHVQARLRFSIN
Nature of the data set: Inhibition of human recombinant CYP1A2 using coumarin as substrate preincubated with enzyme for 10 mins followed by NADPH addition and measured after 20 to 50 mins by fluorescence based method.

Data set [7] can be described thus: Oral bioavailability in Beagle dog measured up to 24 hrs by LC-MS/MS analysis. The data set is classed as ADME, organism-based, Canis lupus familiaris. To be noted: in vivo.
The nature of data set [8]: Apparent permeability of the compound across apical to basolateral side in human Caco-2 cells at 10 uM by LC-MS/MS analysis.
Data set [9] can be described thus: Toxicity in dog assessed as food intake by 9 months toxicology study. More on the design: species or system Canis lupus familiaris. To be noted: in vivo, 6570 h. Summed up:
(§2)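 Pivotal 9-month repeat-dose toxicology study in dogs at doses up to 100 mg/kg/day, with food consumption, body weight and pathology monitored.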

A short description of data set [10]: Oral bioavailability in Wistar Han rat measured up to 24 hrs by LC-MS/MS analysis. The data set is classed as ADME, organism-based. To be noted: in vivo.
Another data set addresses Cytochrome P450 3A4 (Homo sapiens, UniProt P08684).
Another data set relates to Mus musculus. The data set is described as follows: In vivo inhibition of MPO in peritoneal lavage of zymosan-induced neutrophilic peritonitis BALB/c mouse model at 0.01 to 10 umol/kg, po administered 2 hrs prior to zymosan injection and measured after 2 hrs by chemiluminescence assay. The data set is classed as functional, organism-based. To be noted: dose 0.01-10 µmol/kg, time 4.0 hrs, DDE = dose-dependent effect. Summed up: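 BALB/c mice given 10, 1, 0.1 or 0.01 µmol/kg orally 2 h before intraperitoneal zymosan. Peritoneal lavage collected 2 h later and peroxidase activity quantified by chemiluminescence; neutrophils dominate the infiltrate, so activity attributed to MPO.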

Data set [11] in a line: Toxicity in male rat assessed as NOAEL by 6 months toxicology study. The settings on record: in vivo, 4380 h. Summed up: (§3)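 Pivotal 6-month repeat-dose toxicology study in rats with daily dosing up to 125 mg/kg/day. Males and females were assessed separately, and a NOAEL was assigned for each sex.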
Data set [12] can be described thus: Toxicity in rat bone marrow by micronucleus test.
In data set [13] the target is Voltage-gated inwardly rectifying potassium channel KCNH2 (Homo sapiens, UniProt Q12809).
A short description of data set [14]: Drug uptake in human hepatocytes assessed as covalent binding measured per mg protein. The class given is ADME, cell-based, Hepatocyte. Summed up:
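[14C]-labelled compound incubated with human hepatocytes; covalently bound radioactivity expressed as pmol per mg protein.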

Data set [15] is described as follows: Toxicity in female rat assessed as NOAEL by 6 months toxicology study. The settings on record: in vivo, 4380 h. Summed up: as §3
A short description of data set [16]: Toxicity in dog assessed as body weight by 9 months toxicology study. Set-up: species or system Canis lupus familiaris. To be noted: in vivo, 6570 h. Summed up:
as §2

Another data set has as its target Cytochrome P450 2D6 (Homo sapiens, UniProt P10635). The data set is described as follows: Inhibition of CYP2D6 (unknown origin) using coumarin as substrate preincubated with enzyme for 10 mins followed by NADPH addition and measured after 20 to 50 mins by fluorescence based method.
The target in the next data set is Cytochrome P450 2C9 (Homo sapiens, UniProt P11712). The data set is described as follows: Inhibition of human recombinant CYP2C9 using coumarin as substrate preincubated with enzyme for 10 mins followed by NADPH addition and measured after 20 to 50 mins by fluorescence based method.

Converted amounts (≈) assume the structure as drawn.

Sequence of Cytochrome P450 2C9 (P11712 whole entry): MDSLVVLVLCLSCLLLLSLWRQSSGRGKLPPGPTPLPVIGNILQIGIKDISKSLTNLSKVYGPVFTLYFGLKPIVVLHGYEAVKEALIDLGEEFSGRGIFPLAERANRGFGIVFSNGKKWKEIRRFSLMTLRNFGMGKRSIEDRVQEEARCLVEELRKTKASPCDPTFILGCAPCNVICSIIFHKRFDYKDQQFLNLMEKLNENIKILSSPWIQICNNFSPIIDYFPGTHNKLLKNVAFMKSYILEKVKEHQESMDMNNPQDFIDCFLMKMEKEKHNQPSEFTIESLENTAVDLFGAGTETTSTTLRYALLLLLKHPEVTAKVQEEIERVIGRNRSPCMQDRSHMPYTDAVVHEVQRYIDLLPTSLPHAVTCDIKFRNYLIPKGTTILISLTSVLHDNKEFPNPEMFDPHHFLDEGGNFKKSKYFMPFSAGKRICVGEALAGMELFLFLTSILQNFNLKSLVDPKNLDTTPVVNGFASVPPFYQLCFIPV
Sequence of Voltage-gated inwardly rectifying potassium channel KCNH2 (Q12809 whole entry): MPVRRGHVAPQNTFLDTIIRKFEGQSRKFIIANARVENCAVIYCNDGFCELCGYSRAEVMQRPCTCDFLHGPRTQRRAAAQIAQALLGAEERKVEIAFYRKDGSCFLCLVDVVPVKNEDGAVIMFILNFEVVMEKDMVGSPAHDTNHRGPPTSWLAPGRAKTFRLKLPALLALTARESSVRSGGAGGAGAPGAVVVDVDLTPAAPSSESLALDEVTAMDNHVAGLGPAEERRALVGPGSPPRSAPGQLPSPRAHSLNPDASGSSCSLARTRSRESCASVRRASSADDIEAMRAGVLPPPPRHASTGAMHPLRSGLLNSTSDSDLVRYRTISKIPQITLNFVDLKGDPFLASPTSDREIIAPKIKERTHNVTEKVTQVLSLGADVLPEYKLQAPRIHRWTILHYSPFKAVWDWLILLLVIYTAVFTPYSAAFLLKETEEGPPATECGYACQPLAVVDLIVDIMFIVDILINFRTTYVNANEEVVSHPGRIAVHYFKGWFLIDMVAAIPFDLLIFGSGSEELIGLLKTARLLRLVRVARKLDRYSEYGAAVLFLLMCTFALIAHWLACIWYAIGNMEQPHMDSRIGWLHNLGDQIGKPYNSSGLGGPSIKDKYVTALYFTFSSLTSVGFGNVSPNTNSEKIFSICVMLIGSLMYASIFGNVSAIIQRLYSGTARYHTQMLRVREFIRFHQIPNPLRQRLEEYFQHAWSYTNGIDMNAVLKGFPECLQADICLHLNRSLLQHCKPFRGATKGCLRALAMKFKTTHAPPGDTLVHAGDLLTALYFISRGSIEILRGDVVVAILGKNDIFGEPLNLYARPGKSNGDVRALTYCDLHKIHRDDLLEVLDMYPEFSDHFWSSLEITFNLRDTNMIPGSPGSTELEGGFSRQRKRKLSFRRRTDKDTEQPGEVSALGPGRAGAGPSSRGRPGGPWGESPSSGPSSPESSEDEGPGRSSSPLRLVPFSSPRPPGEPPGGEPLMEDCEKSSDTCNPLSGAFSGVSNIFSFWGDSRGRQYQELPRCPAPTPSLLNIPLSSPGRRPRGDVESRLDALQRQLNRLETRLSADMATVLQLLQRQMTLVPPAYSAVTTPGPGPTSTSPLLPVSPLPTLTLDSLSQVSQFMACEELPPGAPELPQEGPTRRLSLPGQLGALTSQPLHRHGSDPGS
Sequence of Cytochrome P450 3A4 (P08684 whole entry): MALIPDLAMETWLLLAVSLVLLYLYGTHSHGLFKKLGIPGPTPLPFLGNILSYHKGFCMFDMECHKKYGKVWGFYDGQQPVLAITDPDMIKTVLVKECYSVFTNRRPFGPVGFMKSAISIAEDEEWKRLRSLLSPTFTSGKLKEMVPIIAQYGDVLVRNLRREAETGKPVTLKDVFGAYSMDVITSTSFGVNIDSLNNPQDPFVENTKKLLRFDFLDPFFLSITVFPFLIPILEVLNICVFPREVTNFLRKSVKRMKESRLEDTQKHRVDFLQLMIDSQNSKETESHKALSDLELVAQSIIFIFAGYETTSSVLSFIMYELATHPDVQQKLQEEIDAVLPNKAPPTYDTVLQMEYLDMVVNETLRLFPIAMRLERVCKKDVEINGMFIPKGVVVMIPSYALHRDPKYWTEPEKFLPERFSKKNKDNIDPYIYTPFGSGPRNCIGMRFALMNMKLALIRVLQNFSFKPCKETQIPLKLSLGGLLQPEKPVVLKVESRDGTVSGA
Sequence of Cytochrome P450 2D6 (P10635 whole entry): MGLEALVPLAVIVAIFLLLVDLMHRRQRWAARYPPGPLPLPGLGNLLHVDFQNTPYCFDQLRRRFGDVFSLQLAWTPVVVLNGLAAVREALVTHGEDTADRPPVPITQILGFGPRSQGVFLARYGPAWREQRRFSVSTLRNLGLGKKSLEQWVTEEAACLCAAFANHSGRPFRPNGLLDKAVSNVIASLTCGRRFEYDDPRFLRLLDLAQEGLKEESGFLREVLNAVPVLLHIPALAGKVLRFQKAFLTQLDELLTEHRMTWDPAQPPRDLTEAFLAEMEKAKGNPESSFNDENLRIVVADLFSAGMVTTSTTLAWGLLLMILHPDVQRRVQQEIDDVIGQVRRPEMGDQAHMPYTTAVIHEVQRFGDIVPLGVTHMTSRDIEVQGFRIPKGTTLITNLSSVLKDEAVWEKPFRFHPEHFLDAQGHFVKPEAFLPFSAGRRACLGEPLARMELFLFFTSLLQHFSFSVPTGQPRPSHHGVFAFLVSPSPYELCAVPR
Sequence of Cytochrome P450 2C19 (P33261 whole entry): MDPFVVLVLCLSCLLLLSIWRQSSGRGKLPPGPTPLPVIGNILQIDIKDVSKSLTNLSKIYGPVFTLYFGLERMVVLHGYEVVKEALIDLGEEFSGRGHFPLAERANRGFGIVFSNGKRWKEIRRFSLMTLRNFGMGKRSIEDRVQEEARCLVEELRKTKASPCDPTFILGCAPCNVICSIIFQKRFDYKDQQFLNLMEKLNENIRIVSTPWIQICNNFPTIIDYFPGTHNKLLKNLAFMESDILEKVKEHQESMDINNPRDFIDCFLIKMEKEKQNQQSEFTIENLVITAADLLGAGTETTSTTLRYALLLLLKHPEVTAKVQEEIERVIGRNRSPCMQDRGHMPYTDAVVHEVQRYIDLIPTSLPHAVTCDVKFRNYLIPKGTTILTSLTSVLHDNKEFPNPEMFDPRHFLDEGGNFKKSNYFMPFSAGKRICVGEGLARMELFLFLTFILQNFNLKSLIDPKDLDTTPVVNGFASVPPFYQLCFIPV

In the case of `C[C@@H](N)c1cc(Cl)ccc1Cn1c2cc[nH]c2c(=O)[nH][14c]1=S`, the Drug uptake entry in data set [1] is recorded as “Active”; in data set [2] it was “Active”; in [3], 0.1%; in data set [4], under 0.2%.

`C[C@@H](N)c1cc(Cl)ccc1Cn1c(=S)[nH]c(=O)c2[nH]ccc21`: the half-inhibitory concentration (IC50) at Cytochrome P450 2C19 is over 30 µM; at Cytochrome P450 1A2, over 30 µM; at Cytochrome P450 3A4 it was 6 µM; in [13] it was 21 µM; against Cytochrome P450 2D6, over 30 µM; on Cytochrome P450 2C9 it was over 30 µM. For the same molecule, in [5], the logD turned out to be 1.2. For the same molecule, the NOAEL turned out to be 100 mg/kg/day in [6], 125 mg/kg/day in data set [11] and 125 mg/kg/day in data set [15]. Besides, the thermodynamic solubility at 18 h in “physchem” came out at 270 µM (≈ 90.4 µg/mL). Besides, the bioavailability in data set [7] was determined as 52%; in data set [10] it was 61%. The Papp A→B at 10 µM in [8] amounted to 11 ×10⁻⁶ cm/s. Also, the Activity entry in [9], in data set [12] and in data set [16] was “Non-Toxic” each time. Moreover, the inhibition entry with Mus musculus was “Dde”. Besides, the Drug uptake in [14] was 56 pmol.

For orientation: IC50 means the point on the concentration scale where inhibition reaches its midpoint. The term logD denotes the decadic logarithm of the distribution of all forms, ionised or not, between an organic phase and buffer at a given pH. A high value points to a more lipophilic compound. The term NOAEL denotes the highest tested level that showed no adverse finding. The solubility (thermodynamic) is solubility found after equilibrating the solid with the medium. By bioavailability is commonly meant dose-corrected exposure relative to a reference, in per cent. Read a low bioavailability as poor availability. For orientation: Papp A→B means how fast a substance crosses the layer from the apical side.
